Published values gathered from unrelated publications.
Lines come from different studies, so protocols differ.
Target: cAMP-dependent protein kinase catalytic subunit beta (PRKACB, Homo sapiens, UniProt P22694)

Structure (SMILES)	assay	setting	endpoint	value
Cn1cnc(Br)c1C1=CN(c2ncnc3[nH]cnc23)CCS1	enzyme activity, inhibitor, radiometric	50 nM	inhibition	18.7%
C[C@@H]1CN(c2cc(-c3nn(C)c4ccc(OC5(C)CC5)cc34)ncn2)C[C@H](C)O1	cell-free assay, competition with immobilised ligand	1 µM	remaining binding	100%
O=C(Nc1cnn(-c2csc(C(=O)NC3COC3)c2)c1)Nc1ccccc1Cl	enzyme activity, inhibitor	5 µM	remaining activity	99%
COc1cc(-c2cc(-c3ccc(N4CCNCC4)cc3)cnc2C)cc(OC)c1OC	enzyme activity, inhibitor	1 µM	inhibition	3%
C[C@H](c1ccnc(Nc2nc3ccc(-c4cc(N(C)C)ncn4)cc3[nH]2)c1)N1CCN(C(=O)CC(F)(F)F)CC1	cell-free assay, competition with immobilised ligand	0.1 µM	remaining binding	100%
COc1cc(Cl)c(C(=O)N[C@@H](CN[C@H]2CC[C@@H](N)CC2)Cc2ccc(C#N)cc2)cc1-c1ccc(CN[C@H](C)c2ccc(C)cc2)o1	enzyme activity, inhibitor	1 µM	remaining activity	66%
Cc1sc(C(=O)NC2COC2)cc1-n1cc(NC(=O)Nc2c(F)cccc2Cl)cn1	enzyme activity, inhibitor	10 µM	remaining activity	104%
Cc1ccc(C(=O)NCc2ccsc2)cc1C#Cc1cn(C(C)C)c2ncnc(N)c12	enzyme activity, inhibitor	1 µM	activity vs control	111%
CC(C)(O)[C@H]1CC[C@H](Nc2ccc3ncc(-c4cccc(C(F)(F)F)c4)n3n2)CC1	enzyme activity, inhibitor	1 µM	remaining activity	97.7%
Cc1ccc(C(=O)Nc2ccc(CN3CCN(C)CC3)c(C(F)(F)F)c2)cc1C#Cc1cnc2cccnn12	enzyme activity, inhibitor	23.5 nM	remaining activity	83%
O=C(Nc1cccnn1)N1CCC(=Cc2cccc(Oc3ccc(C(F)(F)F)cn3)c2)CC1	cell-free assay, competition with immobilised ligand	1 µM	remaining binding	100%
Nc1ncnc2occ(-c3ccc(NC(=O)Nc4cc(C(F)(F)F)ccc4F)cc3)c12	enzyme activity, inhibitor	20 µM	remaining activity	22%
CN1CC(Oc2cnc(C#N)cc2-c2ccn3nc(NC(=O)C4CC4)cc3c2)C1	enzyme activity, inhibitor	1 µM	inhibition	-10%
